How the values were obtained:
Assay type in all cases: functional
Rattus norvegicus [1] = assay: Antiallergic activity in rat assessed as inhibition of egg albumin-induced passive cutaneous anaphylaxis at 10 mg/kg, iv treated for 30 secs followed by egg albumin-challenge measured after 30 mins relative to control; details: 0.5 h
Rattus norvegicus [2] = assay: Antiallergic activity in rat assessed as inhibition of egg albumin-induced passive cutaneous anaphylaxis at 0.5 mg/kg, iv treated for 30 secs followed by egg albumin-challenge measured after 30 mins relative to control; details: 0.5 h
Rattus norvegicus [3] = assay: Antiallergic activity in iv dosed rat assessed as inhibition of egg albumin-induced passive cutaneous anaphylaxis treated for 30 secs followed by egg albumin-challenge measured after 30 mins; details: 0.5 h, read-out: ID50 (the source's name)
Rattus norvegicus [4] = assay: Antiallergic activity in rat assessed as inhibition of egg albumin-induced passive cutaneous anaphylaxis at 25 mg/kg, po treated for 15 mins followed by egg albumin-challenge measured after 30 mins relative to control
Procedure, shortened: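 Oral PCA in rats: intradermal antiserum at four back sites (dose giving ~12×12 mm wheal), compound po 48 h later, 15 min before iv challenge with 0.5 mL saline containing 5 mg Evans blue plus 5 mg egg albumin; skin bluing read 30 min after challenge on two axes per wheal; six rats per dose versus ≥6 vehicle controls; percent inhibition from mean wheal size, one-sided t test.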

Structure (SMILES) | inhibition in vivo at 0.5 mg/kg (Rattus norvegicus [2]) | ED50 (Rattus norvegicus [3]) | inhibition in vivo at 25 mg/kg (Rattus norvegicus [4]) | also measured
CC(=O)C1=C(O)/C(=C(\C)Nc2ccccc2)C(=O)OC1=O |  |  |  | inhibition in vivo at 10 mg/kg (Rattus norvegicus [1]): 76%
CC(=O)C1=C(O)/C(=C(\C)Nc2ccccc2Cl)C(=O)OC1=O |  |  |  | inhibition in vivo at 10 mg/kg (Rattus norvegicus [1]): 36%
CC(=O)C1=C(O)/C(=C(\C)Nc2cccc(Cl)c2)C(=O)OC1=O |  |  |  | inhibition in vivo at 10 mg/kg (Rattus norvegicus [1]): 74%
CC(=O)C1=C(O)/C(=C(\C)Nc2ccc(Br)cc2)C(=O)OC1=O | 0% |  |  | 
CC(=O)C1=C(O)/C(=C(\C)Nc2cccc(S(N)(=O)=O)c2)C(=O)OC1=O | 45% |  |  | 
CC(=O)C1=C(O)/C(=C(\C)Nc2ccc(S(N)(=O)=O)cc2)C(=O)OC1=O | 12% |  |  | 
CC(=O)C1=C(O)/C(=C(\C)Nc2ccccc2O)C(=O)OC1=O |  | 2.8 mg/kg | -12% | 
CC(=O)C1=C(O)/C(=C(\C)Nc2cccc(O)c2)C(=O)OC1=O |  | 1.6 mg/kg | 0% | 
CC(=O)Oc1ccc(N/C(C)=C2\C(=O)OC(=O)C(C(C)=O)=C2O)cc1 | 41% |  |  | 
CCC(=O)Oc1ccc(N/C(C)=C2\C(=O)OC(=O)C(C(C)=O)=C2O)cc1 | 16% |  |  | 
CCCC(=O)Oc1ccc(N/C(C)=C2\C(=O)OC(=O)C(C(C)=O)=C2O)cc1 |  | 1.5 mg/kg |  | 
CCCCC(=O)Oc1ccc(N/C(C)=C2\C(=O)OC(=O)C(C(C)=O)=C2O)cc1 | 34% |  | 36% | 
CCCCCC(=O)Oc1ccc(N/C(C)=C2\C(=O)OC(=O)C(C(C)=O)=C2O)cc1 |  | 12.1 mg/kg |  | 
CCCCCCC(=O)Oc1ccc(N/C(C)=C2\C(=O)OC(=O)C(C(C)=O)=C2O)cc1 | 21% |  |  | 
CC(=O)C1=C(O)/C(=C(\C)Nc2ccc(OC(=O)C(C)(C)C)cc2)C(=O)OC1=O | 3% |  |  | 
CC(=O)C1=C(O)/C(=C(\C)Nc2ccc(OC(N)=O)cc2)C(=O)OC1=O | 19% |  |  | 
CC(=O)C1=C(O)/C(=C(\C)Nc2ccc(OC(=O)NC3C=CC=CC=C3)cc2)C(=O)OC1=O | 22% |  |  | 
CC(=O)C1=C(O)/C(=C(\C)Nc2cccc(OCC(=O)O)c2)C(=O)OC1=O | 6% |  |  | 
CC(=O)C1=C(O)/C(=C(\C)Nc2ccc(OCC(=O)O)cc2)C(=O)OC1=O |  | 0.5 mg/kg | 2% | 
CC(=O)C1=C(O)/C(=C(\C)Nc2ccc(S)cc2)C(=O)OC1=O |  | 1.9 mg/kg |  | 
CC(=O)C1=C(O)/C(=C(\C)Nc2ccccc2N)C(=O)OC1=O |  | 27.5 mg/kg |  | 
CC(=O)C1=C(O)/C(=C(\C)Nc2cccc(N)c2)C(=O)OC1=O |  | 0.3 mg/kg |  | 
CNc1cccc(N/C(C)=C2\C(=O)OC(=O)C(C(C)=O)=C2O)c1 | -8% |  |  | 

Structure (SMILES) | inhibition in vivo at 0.5 mg/kg (Rattus norvegicus [2]) | ED50 (Rattus norvegicus [3]) | inhibition in vivo at 25 mg/kg (Rattus norvegicus [4]) | also measured
CC(=O)C1=C(O)/C(=C(\C)Nc2ccc(N)cc2)C(=O)OC1=O | 58% |  | 23% | 
CC(=O)C1=C(O)/C(=C(\C)Nc2cccc(NC(=N)NS(=O)(=O)c3ccc(C)cc3)c2)C(=O)OC1=O | 2% |  |  | 
CC(=O)C1=C(O)/C(=C(\C)Nc2cccc(NC(=N)N)c2)C(=O)OC1=O.O=[N+]([O-])O |  | 0.9 mg/kg | -7% | 
CC(=O)C1=C(O)/C(=C(\C)Nc2ccccc2NC=O)C(=O)OC1=O | 52% |  | 31% | 
CC(=O)C1=C(O)/C(=C(\C)Nc2cccc(NC=O)c2)C(=O)OC1=O | 22% |  |  | 
CC(=O)C1=C(O)/C(=C(\C)Nc2ccc(NC=O)cc2)C(=O)OC1=O | 49% |  | -6% | 
CC(=O)Nc1ccccc1N/C(C)=C1\C(=O)OC(=O)C(C(C)=O)=C1O | -12% |  |  | 
CC(=O)C1=C(O)/C(=C(\C)Nc2cccc(NC(N)=O)c2)C(=O)OC1=O | 45% |  | 6% | 
CC(=O)C1=C(O)/C(=C(\C)Nc2ccc(NC(N)=O)cc2)C(=O)OC1=O | 38% |  | -17% | 
CCC(=O)Nc1cccc(N/C(C)=C2\C(=O)OC(=O)C(C(C)=O)=C2O)c1 |  | 0.2 mg/kg | 70% | 
CCC(=O)Nc1ccc(N/C(C)=C2\C(=O)OC(=O)C(C(C)=O)=C2O)cc1 |  | 1.6 mg/kg |  | 
CC(=O)C1=C(O)/C(=C(\C)Nc2cccc(NC(=O)C(C)C)c2)C(=O)OC1=O | 72% |  | 46% | 
CCCC(=O)Nc1cccc(N/C(C)=C2\C(=O)OC(=O)C(C(C)=O)=C2O)c1 | 58% |  |  | 
CC(=O)CCC(=O)Nc1cccc(N/C(C)=C2\C(=O)OC(=O)C(C(C)=O)=C2O)c1 |  | 0.4 mg/kg |  | 
CC(=O)C1=C(O)/C(=C(\C)Nc2cccc(N3C(=O)CCC3=O)c2)C(=O)OC1=O | 22% |  |  | 
CC(=O)C1=C(O)/C(=C(\C)Nc2cccc(NS(C)(=O)=O)c2)C(=O)OC1=O | 28% |  |  | 
CC(=O)C1=C(O)/C(=C(\C)Nc2ccc(NS(C)(=O)=O)cc2)C(=O)OC1=O | 20% |  |  | 
CC(=O)C1=C(O)/C(=C(\C)Nc2cccc(NS(=O)(=O)c3ccccc3)c2)C(=O)OC1=O |  | 1.3 mg/kg | 7% | 
CC(=O)C1=C(O)/C(=C(\C)Nc2ccc(NS(=O)(=O)c3ccccc3)cc2)C(=O)OC1=O | 4% |  |  | 
CC(=O)C1=C(O)/C(=C(\C)Nc2cccc(NS(N)(=O)=O)c2)C(=O)OC1=O | 45% |  | 13% | 
CC(=O)C1=C(O)/C(=C(\C)Nc2ccc(NS(N)(=O)=O)cc2)C(=O)OC1=O |  | 0.3 mg/kg | 10% | 
CCOC(=O)Nc1cccc(N/C(C)=C2\C(=O)OC(=O)C(C(C)=O)=C2O)c1 |  | 0.4 mg/kg |  | 
CC(=O)C1=C(O)/C(=C(\C)Nc2cccc(NC(=O)C(=O)C(=O)O)c2)C(=O)OC1=O |  | 0.03 mg/kg | 21% | 

Structure (SMILES) | inhibition in vivo at 0.5 mg/kg (Rattus norvegicus [2]) | ED50 (Rattus norvegicus [3]) | inhibition in vivo at 25 mg/kg (Rattus norvegicus [4]) | also measured
CC(=O)C1=C(O)/C(=C(\C)Nc2cccc(NC(=O)C(O)CO)c2)C(=O)OC1=O (stereo not given) |  | 0.05 mg/kg | 55% | 
CC(=O)NCc1cccc(N/C(C)=C2\C(=O)OC(=O)C(C(C)=O)=C2O)c1 | 4% |  |  | 
CC(=O)C1=C(O)/C(=C(\C)Nc2cccc(C(N)=O)c2)C(=O)OC1=O | -16% |  |  | 
CNC(=O)c1cccc(N/C(C)=C2\C(=O)OC(=O)C(C(C)=O)=C2O)c1 | 24% |  |  | 
CCNC(=O)c1cccc(N/C(C)=C2\C(=O)OC(=O)C(C(C)=O)=C2O)c1 | -4% |  |  | 
CC(=O)C1=C(O)/C(=C(\C)Nc2cccc(C(=O)N(C)C)c2)C(=O)OC1=O | 10% |  |  | 
CC(=O)C1=C(O)/C(=C(\C)Nc2cccc(C(=O)NC3C(=O)NC(=O)NC3=O)c2)C(=O)OC1=O | 39% |  |  | 
CNc1cc(N/C(C)=C2\C(=O)OC(=O)C(C(C)=O)=C2O)ccc1O | -6% |  |  | 
CC(=O)NCc1cc(N/C(C)=C2\C(=O)OC(=O)C(C(C)=O)=C2O)ccc1O | 1% |  |  | 
CC(=O)C1=C(O)/C(=C(\C)Nc2ccc3oc(C)nc3c2)C(=O)OC1=O | 13% |  |  | 
COc1ccc(N/C(C)=C2\C(=O)OC(=O)C(C(C)=O)=C2O)cc1NC(C)=O | 27% |  |  | 
CNC(=O)c1cc(N/C(C)=C2\C(=O)OC(=O)C(C(C)=O)=C2O)ccc1O | 38% |  |  | 
CC(=O)C1=C(O)/C(=C(\C)Nc2ccc(O)c(NS(C)(=O)=O)c2)C(=O)OC1=O | 38% |  |  | 
CC(=O)C1=C(O)/C(=C(\C)Nc2cc(C(F)(F)F)cc(C(F)(F)F)c2)C(=O)OC1=O | 14% |  |  | 
CCCC(=O)Nc1cc(NC(=O)CCC)cc(N/C(C)=C2\C(=O)OC(=O)C(C(C)=O)=C2O)c1 |  | 0.05 mg/kg | 7% | 
CCOC(=O)Nc1cc(NC(=O)OCC)cc(N/C(C)=C2\C(=O)OC(=O)C(C(C)=O)=C2O)c1 |  | 0.25 mg/kg | -18% | 
CC(=O)C1=C(O)/C(=C(\C)Nc2cc(NS(=O)(=O)c3ccccc3)cc(NS(=O)(=O)c3ccccc3)c2)C(=O)OC1=O | -9% |  |  | 
CC(=O)C1=C(O)/C(=C(\C)Nc2cc(O)c(O)c(O)c2)C(=O)OC1=O |  | 0.4 mg/kg | -3% | 
CC(=O)C1=C(O)/C(=C(\C)Nc2c(O)cccc2O)C(=O)OC1=O | -22% |  |  | 
CC(=O)Nc1ccc(O)c(N/C(C)=C2\C(=O)OC(=O)C(C(C)=O)=C2O)c1 | 40% |  | 4% | 
CC(=O)C1=C(O)/C(=C(\C)N2CCOCC2)C(=O)OC1=O | 2% |  |  | 
CC(=O)c1c(O)oc(=O)c(C(C)=O)c1O |  | 14 mg/kg |  | 
CCCCCC(=O)c1c(O)oc(=O)c(C(=O)CCCCC)c1O |  | 6 mg/kg |  | 

— ChEMBL document CHEMBL3244146, “Pyranenamines: a new series of antiallergic compounds” (1979)
